High-throughput results (PubChem)
procasp3 activ: activators of human procaspase-3. P42574. recombinant procaspase-3 D3A, Ac-DEVD-pNA absorbance 405 nm. activation, % at 8.5 µM. 330,000 compounds, 0.11% hits. AID 463141;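 active = activation above the mean of all tested compounds plus 3 SD, cut at about 21% in these data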;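 note: 0% = DMSO alone and 100% = DMSO wells spiked with extra 5 µM PC-3 D3A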
Target sequence (P42574 whole entry D9A/D28A/D175A): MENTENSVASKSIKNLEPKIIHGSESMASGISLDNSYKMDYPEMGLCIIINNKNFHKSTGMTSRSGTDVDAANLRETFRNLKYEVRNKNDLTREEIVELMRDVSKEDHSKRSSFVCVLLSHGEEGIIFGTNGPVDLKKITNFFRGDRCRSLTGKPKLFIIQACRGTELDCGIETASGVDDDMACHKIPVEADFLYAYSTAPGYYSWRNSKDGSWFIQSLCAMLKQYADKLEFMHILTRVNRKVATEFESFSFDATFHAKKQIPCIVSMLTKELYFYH
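Assay system: Autoprocessing-dead procaspase-3 D3A mutant enzyme; also added: Ac-DEVD-pNA; doses: one concentration, 8.5 µM nominal, 0.8% DMSO; times: 1 h compound preincubation, 2 h substrate hydrolysis at 25 °C; technique: 405 nm absorbance of p-nitroaniline, reads at 0 and 120 min; measure: % activation between DMSO and enzyme-spiked controls; repeats: single replicate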
Neddylation inh: blocks human cullin neddylation. AID 651699. TR-FRET cullin neddylation, biochemical. P61081+Q13564. 360,000 compounds, 0.58% hits. inhibition, % at 25 µM; in the data active = inhibition above about 36%
Calb FLC: C. albicans growth modulation with fluconazole | 300,000 compounds, 0.57% hits | C. albicans CaCi-2 + fluconazole, Alamar Blue growth, 48 h | AID 1979 | growth inhibition, % (no concentration beside the values);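 active = growth inhibition above about 58% in most replicates, limit read from the data, passing the limit was not always enough; inconclusive = exactly half the replicates above a set limit; inactive = most replicates below a set limit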;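 note: all wells also contain fluconazole at 8 µg/ml as a sub-toxic cotreatment; 0% = median of DMSO wells and 100% = median of geldanamycin control wells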
HIF activator: HIF pathway transcriptional activation. U2OS HRE-luciferase reporter, luminescence; normalized: DMSO 0%, desferrioxamine 100%. 300,000 compounds, 0.32% hits. activation, % at 7.5 µM (by protocol);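 active = mean activation of at least 10% of the iron chelator positive control signal, with at least half of replicates also reaching 10%; inconclusive = mean and replicate majority disagree about reaching 10%; inactive = mean and most replicates under 10%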
FXN GAA850 act: activators of GAA850 frataxin (FXN) promoter; HEK293 lucGAA850 FXN promoter luciferase reporter, 24 h; percent of 10 µM SAHA response; activation, % at 6 µM; 360,000 compounds, 0.56% hits; AID 540364;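 active = activation above the average of all compounds screened plus 3 SD, cutoff fixed separately per campaign, cut at about 7.5% in these data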;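 note: 0% = DMSO wells and 100% = 10 µM SAHA wells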
procasp7 counter: activates human procaspase-7, counter-screen for procaspase-3 activators. recombinant procaspase-7, Ac-DEVD-pNA absorbance 405 nm; D23A/D198A/D206A triple mutant, cannot self-cleave; scale: DMSO 0, 5 µM enzyme 100. 330,000 compounds, 0.093% hits. activation, % at 8.5 µM. P55210;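 active = percent activation above the screen-wide mean plus 3 SD, cut at about 25% in these data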
Target sequence (P55210 whole entry D23A/D198A/D206A): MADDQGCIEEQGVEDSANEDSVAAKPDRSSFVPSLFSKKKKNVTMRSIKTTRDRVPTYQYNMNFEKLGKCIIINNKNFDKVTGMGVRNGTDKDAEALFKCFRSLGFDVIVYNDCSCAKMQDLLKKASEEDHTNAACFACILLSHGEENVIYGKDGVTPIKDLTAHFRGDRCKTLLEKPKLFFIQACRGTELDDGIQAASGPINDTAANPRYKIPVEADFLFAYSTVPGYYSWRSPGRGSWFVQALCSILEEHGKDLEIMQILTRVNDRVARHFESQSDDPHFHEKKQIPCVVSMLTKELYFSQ
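Replicates: singlicate. Assay system: Procaspase-7 triple mutant (PC-7 D3A). Signal: 405 nm absorbance of p-nitroaniline. Times: 1 h preincubation, 2 h reaction. Buffer or medium: Zinc-free HEPES pH 7.4 with 300 mM NaCl, 0.01% Triton X-100. Also added: DEVD-pNA substrate. Benchmarks: DMSO wells as 0%, DMSO with 5 µM added PC-7 as 100%.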
Neddyl inh conf: cullin neddylation inhibition, confirmation; shares compounds with Neddylation inh; TR-FRET cullin neddylation biochemical assay; calls only at 25 µM; 1,800 compounds, 13% hits; in the data active = inhibition above about 40%;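 note: neddylation substrate is the cullin 1 ring ligase complex with SKP2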
* = called active by the depositor; i = inactive; ? = inconclusive; . = no result given; + = active, no number. Sampled rows, rich in hits. Any-hit rate of the full collection: about 1.9%.

SMILES	procasp3 activ	Neddylation inh	Calb FLC	HIF activator	FXN GAA850 act	procasp7 counter	Neddyl inh conf
COC(=O)c1cn(C)c2ccc(S(=O)(=O)N3CCCCC3)cc2c1=O	.	2.5	-2.1	89.9*	-2.8	.	.
Cc1ccc(-n2c(O)c(/C=N/NC(=O)C3COc4ccccc4O3)c3ccccc3c2=O)cc1 (stereo not drawn)	-58.7	43.6*	35.1	-35.5	2.0	-55.5	i
CC(C)c1nc(CNC(=O)CCc2nnc(-c3ccsc3)o2)cs1	-1.4	1.0	-6.2	49.4*	2.0	-2.6	.
COc1ccccc1Oc1ccc(N/C=C/C(=O)c2ccc(C)o2)cc1	-3.9	29.4	-23.9	0.2	2.6	-5.1	.
Cc1cccc(NC(=O)CCc2ccc(N3C(N)=NC(N)=NC3(C)C)cc2)c1	.	-4.4	.	.	-0.9	.	.
CC(C(=O)Nc1ccccc1-c1ccccc1)N(C)Cc1nc2ccccc2c(=O)[nH]1 (stereo not drawn)	3.6	1.4	14.6	57.0*	-1.6	2.5	.
COCCNc1nc2ccccc2nc1NS(=O)(=O)c1ccc(C)cc1C	5.4	37.6*	10.0	0.3	-1.2	-0.6	+
COc1ccc(/C=N\NC(=O)c2ccc(-c3ccccc3)cc2)cc1COC(C)=O	-5.6	46.5*	-6.9	-0.4	-0.9	-2.9	i
CNC(=S)N/N=C/c1ccc(-c2ccc(C(=O)O)cc2)o1	-7.5	47.8*	-3.7	1.4	0.4	-19.2	.
CN1CCN(CCNC(=O)c2ccc3nc(-c4ccc(F)cc4)c(-c4ccc(F)cc4)nc3c2)CC1	-0.7	51.2*	-9.6	-1.8	-2.1	8.4	.
COc1ccc(-c2cn(Cc3ccc([N+](=O)[O-])cc3)nn2)cc1	-1.4	-28.8	15.8	0.9	0.1	0.8	.
Clc1cccc(CN2CCc3c([nH]c4ccccc34)C2)c1	-6.2	43.5*	0.4	-16.0	1.0	-8.7	i
COc1ccc(CC(=O)Nc2cccc(-c3nnc(-c4ccccc4)o3)c2)cc1OC	.	11.0	6.4	376.2*	-19.5	.	.
C[C@H](NS(=O)(=O)c1ccc(Cl)cc1)C(=O)OCC(=O)Nc1cc(S(=O)(=O)N2CCOCC2)ccc1Cl	.	-20.3	.	.	1.8	.	.
Brc1ccc([C@H]2C=C[C@H]3CCCN4CC[C@H]2[C@@H]3[C@]42CO2)cc1	.	8.2	.	.	.	.	.
COc1ccc(/C=N/NC(=O)c2ccc(O)cc2O)cc1CSc1ccccn1	-8.5	43.3*	-9.5	0.6	3.6	-5.5	i
NS(=O)(=O)c1cccc(Nc2nc3ccccc3nc2NS(=O)(=O)c2ccc(Cl)cc2)c1	-1.9	38.6*	.	.	2.6	3.2	+
COc1cc(C(=O)N(Cc2ccccc2)c2cccc(C)c2)ccc1OCC(=O)N1CCOCC1	.	-0.6	.	.	-2.0	.	.
Cc1c(-c2nc(-c3ccc(C(F)(F)F)cc3)no2)n(C)oc1=O	3.7	41.8*	-13.1	1.6	2.7	-0.6	i
CC(=O)NCC1CCCN(Cc2cn(-c3ccccc3)nc2-c2ccc3c(c2)OCO3)C1 (stereo not drawn)	5.6	40.4*	10.8	-0.4	0.2	-2.1	i
CC(C)c1ccc(/C=C/C(=O)NC(=S)Nc2ccc(CN3CCOCC3)cc2)cc1	-3.8	40.2*	-8.2	0.4	-6.2	1.1	i
CC1NC(=O)c2cc3ccccc3cc2-n2c1nc1ccc(F)cc1c2=O (stereo not drawn)	.	-28.5	.	.	1.7	.	.
Cc1ccc(NC(=S)N(Cc2cccs2)Cc2cc3cccc(C)c3[nH]c2=O)cc1	7.8	8.4	-5.9	888.6*	1.4	8.0	.
Cc1cccc(CNC(=O)c2sc(=O)n(Cc3ccc(S(C)(=O)=O)cc3)c2C)c1	.	3.1	.	.	0.3	.	.
Cc1ccc(-c2cc3nc(C)cc(C)n3n2)cc1	-4.7	47.4*	25.7	2.2	5.0	-2.8	i
SMILES	procasp3 activ	Neddylation inh	Calb FLC	HIF activator	FXN GAA850 act	procasp7 counter	Neddyl inh conf
COc1ccc(C(=O)Nc2cccnc2)cc1OC	2.5	-6.8	-6.5	0.4	-1.7	7.4	.
C=CS(=O)(=O)N(Cc1ccccc1Br)[C@H](CO)CC(C)C	.	-2.7	.	.	-2.6	.	.
CCOC(=O)C1(C)CCCN(C(=O)c2ccc(C#N)cc2)C1 (stereo not drawn)	.	9.8	.	.	-1.5	.	.
OC(c1ccc(Cl)cc1)c1ncc(-c2cccc(C(F)(F)F)c2)[nH]1 (stereo not drawn)	.	9.8	.	.	1.5	.	.
CCN1/C(=C/c2ccc3cc(C)cc(C)c3[n+]2CC)Sc2cc(C)ccc21	.	-306.0	.	.	-8.8	.	.
Cc1cccn2c(=O)c3cc(C(=O)N4CCCCC4C)sc3nc12 (stereo not drawn)	-2.9	50.6*	.	.	2.3	6.5	+
Cc1ccc(-n2c(=O)cc(N3CC(C)OC(C)C3)[nH]c2=O)cc1 (stereo not drawn)	-1.7	-1.3	0.2	-0.2	-2.0	-3.8	.
CCOc1ccc(N=Nc2cc(C(C)C)ccc2O)cc1	3.1	1.2	0.8	0.6	0.7	1.4	.
Cc1nc(C(=O)NCCCO)cc2c1[nH]c1ccccc12	-0.4	43.6*	-4.7	0.0	2.7	-6.8	i
CC(=O)C1=CCC(c2cccc(Cl)c2)N(S(=O)(=O)c2ccc(C)cc2)C1 (stereo not drawn)	.	1.1	.	.	.	.	.
O=C(COS(=O)c1ccccc1)Nc1cc(Cl)ccc1N1CCOCC1 (stereo not drawn)	6.5	4.1	64.3*	-0.3	-0.8	5.5	.
CCOC(=O)C1=C(COC(=O)/C=C/c2ccc(OC)cc2)NC(=O)NC1C (stereo not drawn)	.	-8.2	.	.	-4.3	.	.
COc1ccc(C2CC(c3ccccc3)=NN2C(=O)COC(=O)/C=C/c2ccc(O)c(OC)c2)cc1 (stereo not drawn)	-3.3	44.1*	-2.3	-0.6	1.4	0.8	i
CCC(Cc1ccccc1)OC(=O)c1ccccc1C(=O)O (stereo not drawn)	.	-2.1	.	.	-0.2	.	.
Cc1ccc(/C=C2/NC(=O)N(Cc3ccccc3)C2=O)s1	-3.4	4.0	-28.3	0.1	1.8	2.5	.
C=CCSc1n[nH]c(-c2ccc(OCCC)cc2)n1	-3.0	1.1	111.6*	2.3	5.5	-0.5	.
Cn1c(NCc2cccnc2)nc2cc(-c3ccc(C(=O)N4CCOCC4)cc3)sc2c1=O	.	-21.2	.	.	0.7	.	.
Cc1cc(C)n2nc(-c3cnn(C)c3C(F)(F)F)cc2n1	-8.3	42.0*	0.8	0.2	2.5	5.5	+
Cc1[nH]nc2c1C(c1ccc(O)cc1)C1=C(CC(C)(C)CC1=O)N2 (stereo not drawn)	-3.5	45.5*	2.7	-0.2	-0.8	-4.1	i
CSc1nc2nccc(-c3ccc4c(c3)OCO4)n2n1	4.3	47.8*	33.8	-0.4	0.1	2.8	i
Cn1cc(-c2cccc(Cl)c2)cc(C#N)c1=O	4.3	39.2*	-30.2	0.1	-0.2	1.7	i
